Source: ChEMBL document CHEMBL1135248, “Synthesis and evaluation of pseudopeptide analogues of a specific CXCR4 inhibitor, T140: the insertion of an (E)-alkene dipeptide isostere into the betaII'-turn moiety” (Bioorg Med Chem Lett, 2002)
Values joined by “and” are separate entries in the source; they are usually repeats but may differ in a detail not shown here. Equal values may be shown once.

Columns and labels:
[1] = target: T1, C-X-C chemokine receptor type 4 (Homo sapiens, UniProt P61073); assay: (§1) Inhibitory activity based on the inhibition of [Ca2+] mobilization induced by human SDF-1alpha stimulation through CXCR4
T1 sequence (P61073 whole entry): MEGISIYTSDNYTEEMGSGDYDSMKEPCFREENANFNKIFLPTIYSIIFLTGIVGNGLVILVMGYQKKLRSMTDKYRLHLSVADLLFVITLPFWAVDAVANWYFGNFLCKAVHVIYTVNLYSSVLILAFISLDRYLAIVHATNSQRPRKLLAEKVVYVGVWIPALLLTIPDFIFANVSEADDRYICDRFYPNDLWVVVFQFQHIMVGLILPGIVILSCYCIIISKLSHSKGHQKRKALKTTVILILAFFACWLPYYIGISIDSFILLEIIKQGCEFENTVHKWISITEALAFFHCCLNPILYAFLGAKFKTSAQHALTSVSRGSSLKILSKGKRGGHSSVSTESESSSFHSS
In short: (§2)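 CHO cells transfected with CXCR4 were loaded with Fura-2-AM for 1–2 h and then pretreated with analogue. Recombinant human SDF-1α was added 3 min later. [Ca2+]i rise was measured spectrofluorometrically by a modified Fura-2 method, and IC50 was derived from inhibition of mobilization. Values are the mean of two experiments.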

[2] = target: T1, C-X-C chemokine receptor type 4; assay: as §1; in short: as §2; remark: listed apart in the source
[3] = Selectivity index (SI) is determined as the ratio of CC50/EC50; assay type: functional
In short: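 Ratio of CC50 to EC50, both taken from MTT read-outs in MT-4 cells: mock-infected cells for CC50 and HIV-1 IIIB-infected cells for EC50. Each value is the mean of at least three experiments.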

MT4 = assay: Cytotoxicity based on the reduction of the viability of mock-infected MT-4 cells using the MTT method; assay type: functional, Homo sapiens
In short: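 Mock-infected MT-4 cells were exposed to compound. Loss of viability was read by the MTT method, and CC50 was derived. Values are the mean of at least three experiments.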

SMILES | SI [3] | CC50 (MT4) | CC50 (MT4; Homo sapiens, MT4) | further results
C[C@H]1/C=C\[C@@H](CCCCN)NC(=O)[C@H](CCCCN)NC(=O)[C@H](CCCNC(=N)N)NC(=O)[C@H](Cc2ccc(O)cc2)NC(=O)[C@@H](NC(=O)[C@H](Cc2ccc3ccccc3c2)NC(=O)[C@H](CCCNC(=N)N)NC(=O)[C@@H](N)CCCN=C(N)N)CSSC[C@@H](C(=O)N[C@@H](CCCNC(=N)N)C(=O)O)NC(=O)[C@H](CCCNC(N)=O)NC(=O)[C@H](CCCNC(=N)N)NC(=O)[C@H](Cc2ccc(O)cc2)NC1=O |  |  |  | IC50 [1]: 0.0069 µM; IC50 [2]: 0.0073 µM
C[C@H]1/C=C\[C@@H](CCCCN)NC(=O)[C@H](CCCCN)NC(=O)[C@@H](CCCN=C(N)N)NC(=O)[C@H](Cc2ccc(O)cc2)NC(=O)[C@@H](NC(=O)[C@H](Cc2c[nH]c3ccccc23)NC(=O)[C@H](CCCN=C(N)N)NC(=O)[C@@H](N)CCCN=C(N)N)CSSC[C@@H](C(=O)N[C@@H](CCCN=C(N)N)C(=O)O)NC(=O)C(CCCNC(N)=O)NC(=O)[C@@H](CCCN=C(N)N)NC(=O)[C@H](Cc2ccc(O)cc2)NC1=O (some centres undefined) | > 78000 |  |  | 
C[C@H]1/C=C\[C@@H](CCCCN)NC(=O)[C@H](CCCCN)NC(=O)[C@@H](CCCN=C(N)N)NC(=O)[C@H](Cc2ccc(O)cc2)NC(=O)[C@@H](NC(=O)[C@H](Cc2ccc3ccccc3c2)NC(=O)[C@H](CCCN=C(N)N)NC(=O)[C@@H](N)CCCN=C(N)N)CSSC[C@@H](C(=O)N[C@@H](CCCN=C(N)N)C(N)=O)NC(=O)C(CCCNC(N)=O)NC(=O)[C@@H](CCCN=C(N)N)NC(=O)[C@H](Cc2ccc(O)cc2)NC1=O (some centres undefined) | 12000 and 31000 |  |  | 
C[C@H]1/C=C\[C@@H](CCCCN)NC(=O)[C@H](CCCCN)NC(=O)[C@@H](CCCN=C(N)N)NC(=O)[C@H](Cc2ccc(O)cc2)NC(=O)[C@@H](NC(=O)[C@H](Cc2ccc3ccccc3c2)NC(=O)[C@H](CCCN=C(N)N)NC(=O)[C@@H](N)CCCN=C(N)N)CSSC[C@@H](C(=O)N[C@@H](CCCN=C(N)N)C(=O)O)NC(=O)C(CCCNC(N)=O)NC(=O)[C@@H](CCCN=C(N)N)NC(=O)[C@H](Cc2ccc(O)cc2)NC1=O (some centres undefined) | > 220000 and 140000 |  |  | 
C[C@H]1/C=C\[C@@H](CCCCN)NC(=O)[C@H](CCCCN)NC(=O)[C@H](CCCN=C(N)N)NC(=O)[C@H](Cc2ccc(O)cc2)NC(=O)[C@@H](NC(=O)[C@H](CSCc2ccccc2)NC(=O)[C@H](CCCN=C(N)N)NC(=O)[C@@H](N)CCCN=C(N)N)CSSC[C@@H](C(=O)N[C@@H](CCCN=C(N)N)C(N)=O)NC(=O)[C@H](CCCNC(N)=O)NC(=O)[C@H](CCCN=C(N)N)NC(=O)[C@H](Cc2ccc(O)cc2)NC1=O |  | 59 µM | 54 µM | 
C[C@H]1/C=C\[C@@H](CCCCN)NC(=O)[C@H](CCCCN)NC(=O)[C@H](CCCN=C(N)N)NC(=O)[C@H](Cc2ccc(O)cc2)NC(=O)[C@@H](NC(=O)[C@H](CSC23C[C@H]4C[C@@H](C2)C[C@@H](C3)C4)NC(=O)[C@H](CCCN=C(N)N)NC(=O)[C@@H](N)CCCN=C(N)N)CSSC[C@@H](C(=O)N[C@@H](CCCN=C(N)N)C(N)=O)NC(=O)[C@H](CCCNC(N)=O)NC(=O)[C@H](CCCN=C(N)N)NC(=O)[C@H](Cc2ccc(O)cc2)NC1=O |  | 57 µM | 49 µM | 
C[C@H]1/C=C\[C@@H](CCCCN)NC(=O)[C@H](CCCCN)NC(=O)[C@H](CCCN=C(N)N)NC(=O)[C@H](Cc2ccc(O)cc2)NC(=O)[C@@H](NC(=O)[C@H](Cc2ccc3ccccc3c2)NC(=O)[C@H](CCCN=C(N)N)NC(=O)[C@@H](N)CCCN=C(N)N)CSSC[C@@H](C(=O)N[C@@H](CCCN=C(N)N)C(=O)O)NC(=O)[C@H](CCCNC(N)=O)NC(=O)[C@H](CCCN=C(N)N)NC(=O)[C@H](Cc2ccc(O)cc2)NC1=O |  | 67 µM and 270 µM |  | 
C[C@H]1/C=C\[C@@H](CCCCN)NC(=O)[C@H](CCCCN)NC(=O)[C@@H](CCCN=C(N)N)NC(=O)[C@H](Cc2ccc(O)cc2)NC(=O)[C@@H](NC(=O)[C@H](Cc2c[nH]c3ccccc23)NC(=O)[C@H](CCCN=C(N)N)NC(=O)[C@@H](N)CCCN=C(N)N)CSSC[C@@H](C(=O)N[C@@H](CCCN=C(N)N)C(N)=O)NC(=O)C(CCCNC(N)=O)NC(=O)[C@@H](CCCN=C(N)N)NC(=O)[C@H](Cc2ccc(O)cc2)NC1=O (some centres undefined) | 15000 and 20000 |  |  | 
C[C@H]1/C=C\[C@@H](CCCCN)NC(=O)[C@H](CCCCN)NC(=O)[C@H](CCCN=C(N)N)NC(=O)[C@H](Cc2ccc(O)cc2)NC(=O)[C@@H](NC(=O)[C@H](Cc2c[nH]c3ccccc23)NC(=O)[C@H](CCCN=C(N)N)NC(=O)[C@@H](N)CCCN=C(N)N)CSSC[C@@H](C(=O)N[C@@H](CCCN=C(N)N)C(=O)O)NC(=O)[C@H](CCCNC(N)=O)NC(=O)[C@H](CCCN=C(N)N)NC(=O)[C@H](Cc2ccc(O)cc2)NC1=O |  |  | 100 µM | 
C[C@H]1/C=C\[C@@H](CCCCN)NC(=O)[C@H](CCCCN)NC(=O)[C@H](CCCN=C(N)N)NC(=O)[C@H](Cc2ccc(O)cc2)NC(=O)[C@@H](NC(=O)[C@H](Cc2ccc3ccccc3c2)NC(=O)[C@H](CCCN=C(N)N)NC(=O)[C@@H](N)CCCN=C(N)N)CSSC[C@@H](C(=O)N[C@@H](CCCN=C(N)N)C(N)=O)NC(=O)[C@H](CCCNC(N)=O)NC(=O)[C@H](CCCN=C(N)N)NC(=O)[C@H](Cc2ccc(O)cc2)NC1=O |  | 58 µM | 57 µM | 
